Results from ChEMBL document CHEMBL1777810, “Synthesis and in vitro anti-HIV activity of N-1,3-benzo[d]thiazol-2-yl-2-(2-oxo-2H-chromen-4-yl)acetamide derivatives using MTT method” (Bioorg Med Chem Lett, 2011).
Converted amounts (≈) assume the structure as drawn.

Assays:
[1] = Cytotoxicity against human mock-infected MT4 cells after 4 days by MTT assay; assay type: cell-based
Method in brief: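 Mock-infected MT-4 cells were grown in HEPES-buffered RPMI-1640 with 10% heat-inactivated FCS and subcultured every 3–4 d. Viability was read by MTT at 7.5 mg/ml for 1 h at 37 °C, with formazan dissolved in acidified Triton X-100/isopropanol and read at A540 minus A690. CC50 is the concentration lowering OD540 of the mock-infected control by 50%.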

[2] = test system: Human immunodeficiency virus 1; experiment: Antiviral activity against wild type HIV1 infected in human MT4 cells assessed as protection against virus-induced cytopathogenicity after 5 days by MTT assay; conditions: Human immunodeficiency virus 1, MT4, 120 h

SMILES	CC50 at 96 h [1]	EC50 [2]
Cc1cccc2c(CC(=O)Nc3nc4ccc([N+](=O)[O-])cc4s3)cc(=O)oc12	> 12 µg/mL	12 µg/mL (≈ 30.3 µM)
Cc1cccc2c(CC(=O)Nc3nc4ccc(Cl)cc4s3)cc(=O)oc12	> 21 µg/mL	21 µg/mL (≈ 54.6 µM)
Cc1cccc2c(CC(=O)Nc3nc4ccc(F)cc4s3)cc(=O)oc12	> 100 µg/mL	100 µg/mL (≈ 271 µM)
Cc1cccc2c(CC(=O)Nc3nc4cc(Cl)c(F)cc4s3)cc(=O)oc12	> 58 µg/mL	58 µg/mL (≈ 144 µM)
Cc1ccc2c(CC(=O)Nc3nc4ccc([N+](=O)[O-])cc4s3)cc(=O)oc2c1	> 49 µg/mL	49 µg/mL (≈ 124 µM)
Cc1ccc2c(CC(=O)Nc3nc4ccc(Cl)cc4s3)cc(=O)oc2c1	> 44 µg/mL	44 µg/mL (≈ 114 µM)
Cc1ccc2c(CC(=O)Nc3nc4ccc(F)cc4s3)cc(=O)oc2c1	> 44 µg/mL	44 µg/mL (≈ 119 µM)
Cc1ccc2c(CC(=O)Nc3nc4cc(Cl)c(F)cc4s3)cc(=O)oc2c1	> 17 µg/mL	17 µg/mL (≈ 42.2 µM)
Cc1ccc2oc(=O)cc(CC(=O)Nc3nc4ccc([N+](=O)[O-])cc4s3)c2c1	> 32 µg/mL	32 µg/mL (≈ 80.9 µM)
Cc1ccc2oc(=O)cc(CC(=O)Nc3nc4ccc(Cl)cc4s3)c2c1	> 27 µg/mL	27 µg/mL (≈ 70.2 µM)
Cc1ccc2oc(=O)cc(CC(=O)Nc3nc4ccc(F)cc4s3)c2c1	> 20 µg/mL	20 µg/mL (≈ 54.3 µM)
Cc1ccc2oc(=O)cc(CC(=O)Nc3nc4cc(Cl)c(F)cc4s3)c2c1	> 12 µg/mL	12 µg/mL (≈ 29.8 µM)
Cc1ccc2c(CC(=O)Nc3nc4ccc([N+](=O)[O-])cc4s3)cc(=O)oc2c1C	> 9 µg/mL	9 µg/mL (≈ 22 µM)
Cc1ccc2c(CC(=O)Nc3nc4ccc(Cl)cc4s3)cc(=O)oc2c1C	> 60 µg/mL	60 µg/mL (≈ 150 µM)
Cc1ccc2c(CC(=O)Nc3nc4ccc(F)cc4s3)cc(=O)oc2c1C	> 24 µg/mL	24 µg/mL (≈ 62.8 µM)
Cc1ccc2c(CC(=O)Nc3nc4cc(Cl)c(F)cc4s3)cc(=O)oc2c1C	> 97 µg/mL	97 µg/mL (≈ 233 µM)
Cc1cc(C)c2oc(=O)cc(CC(=O)Nc3nc4ccc([N+](=O)[O-])cc4s3)c2c1	> 100 µg/mL	100 µg/mL (≈ 244 µM)
Cc1cc(C)c2oc(=O)cc(CC(=O)Nc3nc4ccc(Cl)cc4s3)c2c1	> 65 µg/mL	65 µg/mL (≈ 163 µM)
Cc1cc(C)c2oc(=O)cc(CC(=O)Nc3nc4ccc(F)cc4s3)c2c1	> 38 µg/mL	38 µg/mL (≈ 99.4 µM)
Cc1cc(C)c2oc(=O)cc(CC(=O)Nc3nc4cc(Cl)c(F)cc4s3)c2c1	> 16 µg/mL	16 µg/mL (≈ 38.4 µM)
O=C(Cc1cc(=O)oc2cc(O)ccc12)Nc1nc2ccc([N+](=O)[O-])cc2s1	> 8 µg/mL	8 µg/mL (≈ 20.1 µM)
O=C(Cc1cc(=O)oc2cc(O)ccc12)Nc1nc2ccc(Cl)cc2s1	> 7 µg/mL	7 µg/mL (≈ 18.1 µM)
O=C(Cc1cc(=O)oc2cc(O)ccc12)Nc1nc2ccc(F)cc2s1	> 21 µg/mL	21 µg/mL (≈ 56.7 µM)
O=C(Cc1cc(=O)oc2cc(O)ccc12)Nc1nc2cc(Cl)c(F)cc2s1	> 100 µg/mL	100 µg/mL (≈ 247 µM)
COc1ccc2nc(NC(=O)Cc3cc(=O)oc4c3ccc3ccccc34)sc2c1	> 100 µg/mL	100 µg/mL (≈ 240 µM)
COc1ccc2nc(NC(=O)Cc3cc(=O)oc4ccc5ccccc5c34)sc2c1	> 100 µg/mL	100 µg/mL (≈ 240 µM)
Cc1cn([C@H]2C[C@H](N=[N+]=[N-])[C@@H](CO)O2)c(=O)[nH]c1=O [ZIDOVUDINE]	65.4 µg/mL (≈ 245 µM)	0.0012 µg/mL (≈ 0.00449 µM)
